Experimental data reported in PubChem BioAssay AID1453 (NMMLSC, 2008).
Some of the results follow. The source made the active and inactive calls.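 The calls were made as follows: active = inhibition above 50%; inactive = the rest.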

biological target: Broad substrate specificity ATP-binding cassette transporter ABCG2 (Homo sapiens) (UniProt Q9UNQ0); test: blockers of JC-1 export by ABCG2 – single point, IgMXP3 cells, ABCB1 counter-screen paired, confirmation (AID 1453); settings: JC-1 efflux, flow cytometry, at 6.6 µM, stronger effect = higher value;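 also: 0% = DMSO wells and 100% = nicardipine pump inhibitor wells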
In short: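 Assay system: Drug-resistant IgMXP3 cells expressing human ABCG2 | Quantity: 3 million cells/mL final | Technique: Flow cytometry, median fluorescence at 530 nm | Compound dosing: Single test compound dose, 6.6 µM final | Times: 10 min end-over-end mixing at 25 °C before reading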

Chain of Broad substrate specificity ATP-binding cassette transporter ABCG2 (Homo sapiens) (Q9UNQ0 whole entry, looked up): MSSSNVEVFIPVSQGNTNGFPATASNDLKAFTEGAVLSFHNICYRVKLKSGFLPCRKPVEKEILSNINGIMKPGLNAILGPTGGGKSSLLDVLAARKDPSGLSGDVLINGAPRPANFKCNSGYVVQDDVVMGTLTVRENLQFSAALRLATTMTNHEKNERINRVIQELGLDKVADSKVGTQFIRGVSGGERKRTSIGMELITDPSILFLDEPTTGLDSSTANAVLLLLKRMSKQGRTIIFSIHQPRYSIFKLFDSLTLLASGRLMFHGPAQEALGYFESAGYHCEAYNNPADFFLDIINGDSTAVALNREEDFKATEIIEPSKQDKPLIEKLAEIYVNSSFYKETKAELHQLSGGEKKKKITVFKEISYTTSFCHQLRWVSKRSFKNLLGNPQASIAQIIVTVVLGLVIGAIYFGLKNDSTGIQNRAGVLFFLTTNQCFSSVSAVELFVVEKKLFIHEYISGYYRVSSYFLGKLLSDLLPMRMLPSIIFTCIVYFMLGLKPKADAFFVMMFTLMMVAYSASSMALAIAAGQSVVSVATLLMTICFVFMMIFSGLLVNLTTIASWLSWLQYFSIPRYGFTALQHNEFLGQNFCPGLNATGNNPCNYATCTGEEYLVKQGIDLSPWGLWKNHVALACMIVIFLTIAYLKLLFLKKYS

Compound | inhibition
Cc1c(CCOC(=O)CC23CC4CC(CC(C)(C4)C2)C3)sc[n+]1Cc1ccc([N+](=O)[O-])cc1 | 27.4% (inactive)
COc1cccc(NC(=O)c2ccc(Cn3cc([N+](=O)[O-])cn3)o2)c1 | 21.8% (inactive)
CCN1/C(=C/c2ccc3ccc(C)cc3[n+]2CC)Sc2ccccc21 | 31.6% (inactive)
CCOC(=O)c1sc(NC(=O)CSc2nnc(-c3ccco3)o2)c(C(=O)OCC)c1C | 37% (inactive)
Cc1cccc2cc(CN(Cc3cccs3)C(c3nnnn3C3CCCC3)C(C)C)c(=O)[nH]c12 (stereo not drawn) | 39.9% (inactive)
CCOCC(=O)Nc1sc2c(c1C(=O)OCC)CCCC2 | 38.7% (inactive)
COc1ccc(-n2c(C)cc(C(=O)COC(=O)c3cc(OC)c(OC)cc3NC(=O)c3cccs3)c2C)cc1 | 14.8% (inactive)
COc1ccc(C)cc1NC(=O)C(Sc1ccccc1)c1ccccc1 (stereo not drawn) | 10.9% (inactive)
O=C(Cc1c[nH]c2ccccc12)N/N=C/c1cccc(F)c1 | 19.6% (inactive)
Cc1ccc(-n2c(SCC(=O)Nc3ncc(Cl)cc3Cl)nc3ccccc32)cc1 | 28.9% (inactive)
C=CCn1c(SCCOc2ccc(OC)cc2)nnc1C(NC(=O)c1ccc(OC)cc1)C(C)C (stereo not drawn) | 15.5% (inactive)
C/C(=N\Nc1ncc(Cl)cc1Cl)c1ccc(S(=O)(=O)NCc2ccco2)cc1 | 21.6% (inactive)
Cc1ccc(OCC(O)CN2CCN(CC(O)COc3ccc(C)cc3Cl)CC2)c(Cl)c1 (stereo not drawn) | 8.02% (inactive)
